{"source": "ChEMBL document CHEMBL3774351", "about": "“Three stories on Eph kinase inhibitors: From in silico discovery to in vivo validation” (Eur J Med Chem, 2016)", "key": {"[1]": {"system": "Mus musculus", "experiment": "AUClast in CD-1 (ICR) mouse at 1 mg/kg, iv", "type": "ADME, organism-based", "set-up": "dose 1 mg/kg, route intravenous, time 0 - last", "settings": "in vivo"}, "[2]": {"system": "Mus musculus", "experiment": "Toxicity in nude mouse xenografted with human MDA-MB-231 cells assessed as reduction in body weight at 50 mg/kg, bid administered for 21 days measured during the treatment period", "type": "organism-based", "set-up": "scale not given: the % may be the effect or the level left", "settings": "in vivo, 504 h", "how_it_was_run": "(§1)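 MDA-MB-231 xenografts in nude mice, treatment started at median tumor volume 108 mm3. Oral gavage of 50 mg/kg twice daily (100 mg/kg/day) for 21 days versus vehicle cohort, 9 animals per cohort. Median tumor volume followed over time. Mean body weight monitored through the treatment period.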"}, "[3]": {"system": "HUVEC", "experiment": "Antiangiogenic activity in HUVEC assessed as inhibition of VEGF-A-induced angiogenic sprouting by spheroid-based sprouting assay", "settings": "Homo sapiens"}, "[4]": {"system": "MDA-MB-231", "experiment": "Antitumor activity against human MDA-MB-231 cells xenografted in nude mouse assessed as tumor growth inhibition at 50 mg/kg, bid administered for 21 days relative to control", "type": "functional", "settings": "MDA-MB-231, 504 h", "how_it_was_run": "as §1"}, "[5]": {"biological_target": "T1, Ephrin type-B receptor 4 (Homo sapiens, UniProt P54760)", "T1 sequence (P54760 whole entry)": "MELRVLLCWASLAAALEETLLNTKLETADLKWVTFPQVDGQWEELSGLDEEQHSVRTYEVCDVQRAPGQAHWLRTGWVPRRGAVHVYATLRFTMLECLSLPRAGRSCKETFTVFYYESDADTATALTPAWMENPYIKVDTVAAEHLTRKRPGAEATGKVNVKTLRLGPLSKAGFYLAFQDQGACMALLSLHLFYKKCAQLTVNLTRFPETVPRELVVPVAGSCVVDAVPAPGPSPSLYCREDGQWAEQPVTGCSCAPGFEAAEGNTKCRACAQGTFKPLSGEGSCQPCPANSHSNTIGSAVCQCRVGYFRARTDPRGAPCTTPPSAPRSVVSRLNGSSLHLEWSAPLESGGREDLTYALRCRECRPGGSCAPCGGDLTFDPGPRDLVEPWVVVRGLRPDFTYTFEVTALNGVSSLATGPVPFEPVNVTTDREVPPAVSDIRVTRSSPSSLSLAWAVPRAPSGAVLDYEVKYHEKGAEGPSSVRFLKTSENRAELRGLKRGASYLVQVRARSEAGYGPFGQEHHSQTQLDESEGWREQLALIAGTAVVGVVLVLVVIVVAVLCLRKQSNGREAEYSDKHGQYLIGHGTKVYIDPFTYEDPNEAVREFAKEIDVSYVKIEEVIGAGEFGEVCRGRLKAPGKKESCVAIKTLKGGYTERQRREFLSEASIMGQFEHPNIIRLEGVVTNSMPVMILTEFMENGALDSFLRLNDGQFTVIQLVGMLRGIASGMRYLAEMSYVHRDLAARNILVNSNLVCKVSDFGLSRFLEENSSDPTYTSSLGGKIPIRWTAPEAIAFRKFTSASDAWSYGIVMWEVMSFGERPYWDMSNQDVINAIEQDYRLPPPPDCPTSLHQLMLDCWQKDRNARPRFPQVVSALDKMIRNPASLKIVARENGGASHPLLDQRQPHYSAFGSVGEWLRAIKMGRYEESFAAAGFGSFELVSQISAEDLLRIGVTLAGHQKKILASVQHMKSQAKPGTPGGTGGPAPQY", "experiment": "Inhibition of N-terminal GST-fused His6-tagged human recombinant EphB4", "how_it_was_run": "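EphB4 FRET enzymatic assay measuring inhibition of phosphorylation of a synthetic substrate, with ATP at Km.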"}, "[6]": {"experiment": "Half life in human liver microsomes at 0.1 uM up to 60 mins by HPLC-MS/MS analysis"}, "[7]": {"system": "HUVEC", "experiment": "Antiangiogenic activity in HUVEC assessed as reduction in number of loops at 1 uM after 15 hrs by matrigel assay", "type": "functional", "settings": "Homo sapiens"}, "[8]": {"system": "HUVEC", "experiment": "Antiangiogenic activity in HUVEC assessed as reduction in branching points at 1 uM after 15 hrs by matrigel assay", "type": "functional", "settings": "Homo sapiens"}, "[9]": {"system": "HUVEC", "experiment": "Antiangiogenic activity in HUVEC assessed as reduction in number of loops after 15 hrs by matrigel assay", "type": "functional, cell-based", "settings": "Homo sapiens", "how_it_was_run": "(§2)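 HUVEC seeded on Matrigel and incubated with compound for 15 h. Tube length, total branching points and total loops quantified against untreated control cells. Dose-response curves used to derive IC50 for each read-out. Measurements done at least in triplicate, SEM shown.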"}, "[10]": {"system": "HUVEC", "experiment": "Antiangiogenic activity in HUVEC assessed as reduction in branching points after 15 hrs by matrigel assay", "type": "functional, cell-based", "settings": "Homo sapiens", "how_it_was_run": "as §2"}, "[11]": {"system": "HUVEC", "experiment": "Antiangiogenic activity in HUVEC assessed as reduction in tube length after 15 hrs by matrigel assay", "type": "functional, cell-based", "settings": "Homo sapiens", "how_it_was_run": "as §2"}}, "note": "pIC50: −log10 of the molar value."}
{"smiles": "Cc1ccc(O)cc1-n1c(N)c(C(N)=O)c2nc3ccccc3nc21", "values": [{"measurement": "AUClast", "setting": "[1]", "value": 39, "unit": "ng·h/mL"}, {"measurement": "Activity", "setting": "[2]", "value": "<= 16%"}, {"measurement": "pIC50", "setting": "[3]", "value": 5.82}, {"measurement": "inhibition in vivo at 50 mg/kg", "setting": "[4]", "value": 80, "unit": "%"}]}
{"smiles": "COc1cccc(-n2c(N)c(C(N)=O)c3nc4ccccc4nc32)c1", "values": [{"measurement": "pIC50", "setting": "[5]", "value": 6.52}]}
{"smiles": "CC(C)NCC(O)COc1cccc2ccccc12", "note": "(stereo unspecified) [PROPRANOLOL]", "values": [{"measurement": "half-life at 1 h, 0.1 µM", "setting": "[6]", "value": "> 1", "unit": "h"}]}
{"smiles": "COc1ccccc1-n1c(-c2ccc(O)cc2C)cn2c3c(=O)[nH]c(=O)n(C)c3nc12", "values": [{"measurement": "inhibition at 1 µM", "setting": "[7]", "value": 97, "unit": "%"}, {"measurement": "inhibition at 1 µM", "setting": "[8]", "value": 87, "unit": "%"}, {"measurement": "pIC50", "setting": "[9]", "value": 7.15}, {"measurement": "pIC50", "setting": "[10]", "value": 6.72}, {"measurement": "pIC50", "setting": "[11]", "value": 5.77}]}
